Test results reported in paper PMC4929832 (Nature, 2016).
Like-named read-outs stand apart in the source and are kept apart here.

How the values were obtained:
[1] = target: ABL1 (Homo sapiens, UniProt P00519); assay: kinase panel; format: biochemical
[2] = target: ROCK2 (Homo sapiens, UniProt O75116); assay: kinase panel; format: biochemical
[3] = target: RSK2 (Homo sapiens, UniProt P51812); assay: kinase panel; format: biochemical
[4] = target: RSK3 (Homo sapiens, UniProt Q15349); assay: kinase panel; format: biochemical
[5] = target: ARK5 (Homo sapiens, UniProt O60285); assay: kinase panel; format: biochemical
[6] = target: MER (Homo sapiens, UniProt Q12866); assay: kinase panel; format: biochemical
[7] = target: PI3K-DELTA (Homo sapiens, UniProt O00329); assay: kinase panel; format: biochemical
[8] = target: AURORA-B (Homo sapiens, UniProt Q96GD4); assay: kinase panel; format: biochemical
[9] = target: SLK (Homo sapiens, UniProt Q9H2G2); assay: kinase panel; format: biochemical
[10] = target: DDR2 (Homo sapiens, UniProt Q16832); assay: kinase panel; format: biochemical
[11] = target: PIM1 (Homo sapiens, UniProt P11309); assay: kinase panel; format: biochemical
[12] = target: IGF1R (Homo sapiens, UniProt P08069); assay: kinase panel; format: biochemical
[13] = target: IKK-BETA (Homo sapiens, UniProt O14920); assay: kinase panel; format: biochemical
[14] = target: EGFR (Homo sapiens, UniProt P00533); assay: kinase panel; format: biochemical
[15] = target: MST2 (Homo sapiens, UniProt Q13188); assay: kinase panel; format: biochemical
[16] = target: PKC-ETA (Homo sapiens, UniProt P24723); assay: kinase panel; format: biochemical
[17] = target: PKC-THETA (Homo sapiens, UniProt Q04759); assay: kinase panel; format: biochemical
[18] = target: NDR1 (Homo sapiens, UniProt Q15208); assay: kinase panel; format: biochemical
[19] = target: CAMK2D (Homo sapiens, UniProt Q13557); assay: kinase panel; format: biochemical
[20] = target: NEK6 (Homo sapiens, UniProt Q9HC98); assay: kinase panel; format: biochemical
[21] = target: PLK4 (Homo sapiens, UniProt O00444); assay: kinase panel; format: biochemical
[22] = target: PRAK (Homo sapiens, UniProt Q8IW41); assay: kinase panel; format: biochemical
[23] = target: LCK (Homo sapiens, UniProt P06239); assay: kinase panel; format: biochemical
[24] = target: CDK5 (Homo sapiens, UniProt Q00535); assay: kinase panel; format: biochemical
[25] = target: LIMK1 (Homo sapiens, UniProt P53667); assay: kinase panel; format: biochemical
[26] = target: P70S6K1 (Homo sapiens, UniProt P23443); assay: kinase panel; format: biochemical
[27] = target: P70S6K2 (Homo sapiens, UniProt Q9UBS0); assay: kinase panel; format: biochemical
[28] = target: PTK5 (Homo sapiens, UniProt P42685); assay: kinase panel; format: biochemical
[29] = target: PAK2 (Homo sapiens, UniProt Q13177); assay: kinase panel; format: biochemical
[30] = target: YES (Homo sapiens, UniProt P07947); assay: kinase panel; format: biochemical
[31] = target: PAK3 (Homo sapiens, UniProt O75914); assay: kinase panel; format: biochemical
[32] = target: ZAP70 (Homo sapiens, UniProt P43403); assay: kinase panel; format: biochemical
[33] = target: Muscarinic M2 (Homo sapiens, UniProt P08172); assay: Muscarinic M2 calcium flux assay with ATP priming; format: cell-based
[34] = target: Norepinephrine Transporter (Homo sapiens, UniProt P23975); assay: Norepinephrine Transporter assay; format: binding
[35] = target: PPARgamma Receptor (Homo sapiens, UniProt P37231); assay: PPARgamma Receptor agonist assay; format: cell-based
[36] = target: T1, Serotonin 5HT2A (Homo sapiens, UniProt P28223); assay: Serotonin 5HT2A calcium flux assay; format: cell-based
[37] = target: T1, Serotonin 5HT2A; assay: Serotonin 5HT2A calcium flux assay; format: cell-based; remark: listed apart in the source
[38] = tested on: exon19del/T790M EGFR Ba/F3 cells; assay: Ba/F3 cell proliferation; format: cell-based; conditions: EAI045 with cetuximab (10 μg/ml)
Summary of the method: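 Ba/F3 cells, either parental or stably expressing mutant EGFR lines described earlier, were exposed to the test compound for 72 hours. Cell numbers were set empirically. Growth was read by MTS assay. Each point was run in six wells, and each experiment was repeated at least three times. Curves were fitted by non-linear regression to a sigmoidal dose response.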

[39] = tested on: L858R/T790M-mutant lung cancer (genetically engineered mice); assay: Mouse efficacy study, tumor volume by MRI; format: in vivo; conditions: EAI045 alone 60 mg/kg oral once daily, 4 weeks
[40] = tested on: EGFR signaling in L858R/T790M/C797S mice; assay: Pharmacodynamic study, western blotting of tumor nodules; format: in vivo, mouse; conditions: EAI045 in combination with cetuximab, 2 doses
Summary of the method: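 Transgenic mice were induced at 6 weeks: exon19del/T790M by doxycycline diet, L858R/T790M/C797S by intranasal Ad-Cre. […] Tumor nodules were lysed and protein-equalized for western blotting. Bands were detected by HRP chemiluminescence. Multiple independent tumors were analyzed.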

T1 sequence (P28223 whole entry): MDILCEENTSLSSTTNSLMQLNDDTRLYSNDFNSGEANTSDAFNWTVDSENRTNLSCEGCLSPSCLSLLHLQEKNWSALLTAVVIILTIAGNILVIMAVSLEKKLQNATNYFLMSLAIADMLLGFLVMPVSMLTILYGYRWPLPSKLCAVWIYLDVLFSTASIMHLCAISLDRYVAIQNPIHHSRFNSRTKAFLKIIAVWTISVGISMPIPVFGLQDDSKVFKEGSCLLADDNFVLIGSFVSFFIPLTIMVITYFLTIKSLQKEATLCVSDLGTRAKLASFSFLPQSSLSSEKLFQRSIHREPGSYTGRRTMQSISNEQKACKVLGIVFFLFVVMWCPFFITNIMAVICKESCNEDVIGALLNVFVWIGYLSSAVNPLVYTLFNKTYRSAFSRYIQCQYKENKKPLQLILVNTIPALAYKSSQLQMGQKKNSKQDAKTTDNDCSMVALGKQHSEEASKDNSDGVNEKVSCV
EGFR, sequence (P00533 25-1210): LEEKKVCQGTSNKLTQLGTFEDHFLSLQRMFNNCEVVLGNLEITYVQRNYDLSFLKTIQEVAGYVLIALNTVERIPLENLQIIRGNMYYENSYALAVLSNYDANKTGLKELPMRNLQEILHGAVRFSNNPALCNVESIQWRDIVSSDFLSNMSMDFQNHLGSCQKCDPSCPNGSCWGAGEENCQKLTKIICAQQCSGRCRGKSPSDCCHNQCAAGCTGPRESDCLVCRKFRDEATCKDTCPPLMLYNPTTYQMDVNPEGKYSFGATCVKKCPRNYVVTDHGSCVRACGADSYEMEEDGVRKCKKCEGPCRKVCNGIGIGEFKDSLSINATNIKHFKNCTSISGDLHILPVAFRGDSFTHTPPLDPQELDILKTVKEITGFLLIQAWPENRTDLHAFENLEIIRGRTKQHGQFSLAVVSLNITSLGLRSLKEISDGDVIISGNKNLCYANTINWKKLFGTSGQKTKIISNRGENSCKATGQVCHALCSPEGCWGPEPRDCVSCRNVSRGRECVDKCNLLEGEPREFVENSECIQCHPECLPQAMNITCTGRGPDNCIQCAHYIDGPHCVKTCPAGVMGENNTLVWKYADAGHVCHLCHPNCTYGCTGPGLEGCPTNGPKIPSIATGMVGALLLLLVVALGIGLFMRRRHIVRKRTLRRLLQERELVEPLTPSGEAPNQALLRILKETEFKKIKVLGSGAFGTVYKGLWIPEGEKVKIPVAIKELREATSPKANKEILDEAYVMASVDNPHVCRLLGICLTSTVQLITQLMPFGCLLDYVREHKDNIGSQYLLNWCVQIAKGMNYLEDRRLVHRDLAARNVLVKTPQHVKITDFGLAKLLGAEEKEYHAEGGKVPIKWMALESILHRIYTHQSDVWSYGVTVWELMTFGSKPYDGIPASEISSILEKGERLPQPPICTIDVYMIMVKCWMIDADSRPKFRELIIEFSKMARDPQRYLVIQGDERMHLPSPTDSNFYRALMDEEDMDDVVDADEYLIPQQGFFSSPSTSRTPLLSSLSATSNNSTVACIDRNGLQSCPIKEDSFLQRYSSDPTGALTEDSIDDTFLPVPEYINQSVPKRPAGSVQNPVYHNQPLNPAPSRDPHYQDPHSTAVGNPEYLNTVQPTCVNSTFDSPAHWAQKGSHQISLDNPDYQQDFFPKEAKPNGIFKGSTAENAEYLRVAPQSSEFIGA
CAMK2D, sequence (Q13557 whole entry): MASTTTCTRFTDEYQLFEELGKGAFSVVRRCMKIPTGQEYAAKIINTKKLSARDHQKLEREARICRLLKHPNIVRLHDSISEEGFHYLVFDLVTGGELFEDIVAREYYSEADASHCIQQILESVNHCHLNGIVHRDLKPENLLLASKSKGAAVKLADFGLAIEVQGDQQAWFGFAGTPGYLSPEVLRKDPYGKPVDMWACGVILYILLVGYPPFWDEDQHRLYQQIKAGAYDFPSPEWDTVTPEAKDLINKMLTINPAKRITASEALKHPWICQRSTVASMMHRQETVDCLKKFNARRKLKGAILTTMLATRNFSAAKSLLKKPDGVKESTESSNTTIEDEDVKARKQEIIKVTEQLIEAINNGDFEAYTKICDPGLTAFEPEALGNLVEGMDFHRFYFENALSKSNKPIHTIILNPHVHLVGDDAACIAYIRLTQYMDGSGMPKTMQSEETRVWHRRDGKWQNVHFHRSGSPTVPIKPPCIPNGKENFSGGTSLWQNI
NEK6, sequence (Q9HC98 whole entry): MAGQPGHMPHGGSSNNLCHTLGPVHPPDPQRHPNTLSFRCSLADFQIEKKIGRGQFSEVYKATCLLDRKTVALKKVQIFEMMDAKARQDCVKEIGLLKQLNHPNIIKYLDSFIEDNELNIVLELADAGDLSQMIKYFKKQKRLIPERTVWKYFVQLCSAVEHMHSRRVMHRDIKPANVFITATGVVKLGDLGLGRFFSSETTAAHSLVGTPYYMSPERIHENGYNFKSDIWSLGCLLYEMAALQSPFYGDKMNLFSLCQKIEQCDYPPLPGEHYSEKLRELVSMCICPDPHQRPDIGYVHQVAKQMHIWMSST
RSK2, sequence (P51812 whole entry): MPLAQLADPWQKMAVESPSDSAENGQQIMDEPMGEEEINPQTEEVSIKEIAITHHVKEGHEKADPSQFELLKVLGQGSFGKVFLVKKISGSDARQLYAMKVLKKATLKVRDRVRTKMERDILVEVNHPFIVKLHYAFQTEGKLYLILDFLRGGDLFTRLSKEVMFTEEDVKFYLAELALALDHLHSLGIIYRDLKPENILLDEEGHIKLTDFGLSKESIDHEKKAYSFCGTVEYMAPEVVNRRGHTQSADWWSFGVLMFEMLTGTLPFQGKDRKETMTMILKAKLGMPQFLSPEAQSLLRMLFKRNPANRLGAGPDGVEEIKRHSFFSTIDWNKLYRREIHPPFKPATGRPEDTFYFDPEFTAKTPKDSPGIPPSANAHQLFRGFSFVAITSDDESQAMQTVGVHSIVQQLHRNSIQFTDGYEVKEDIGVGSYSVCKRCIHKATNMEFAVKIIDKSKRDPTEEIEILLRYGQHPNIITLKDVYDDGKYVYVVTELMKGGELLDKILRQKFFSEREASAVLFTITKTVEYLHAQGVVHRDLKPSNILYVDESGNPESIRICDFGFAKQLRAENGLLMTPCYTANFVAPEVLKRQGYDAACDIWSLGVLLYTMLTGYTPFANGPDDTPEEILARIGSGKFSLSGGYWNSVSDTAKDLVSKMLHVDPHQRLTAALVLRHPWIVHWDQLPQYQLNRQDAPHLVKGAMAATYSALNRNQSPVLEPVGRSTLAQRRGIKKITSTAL
PAK2, sequence (Q13177 whole entry): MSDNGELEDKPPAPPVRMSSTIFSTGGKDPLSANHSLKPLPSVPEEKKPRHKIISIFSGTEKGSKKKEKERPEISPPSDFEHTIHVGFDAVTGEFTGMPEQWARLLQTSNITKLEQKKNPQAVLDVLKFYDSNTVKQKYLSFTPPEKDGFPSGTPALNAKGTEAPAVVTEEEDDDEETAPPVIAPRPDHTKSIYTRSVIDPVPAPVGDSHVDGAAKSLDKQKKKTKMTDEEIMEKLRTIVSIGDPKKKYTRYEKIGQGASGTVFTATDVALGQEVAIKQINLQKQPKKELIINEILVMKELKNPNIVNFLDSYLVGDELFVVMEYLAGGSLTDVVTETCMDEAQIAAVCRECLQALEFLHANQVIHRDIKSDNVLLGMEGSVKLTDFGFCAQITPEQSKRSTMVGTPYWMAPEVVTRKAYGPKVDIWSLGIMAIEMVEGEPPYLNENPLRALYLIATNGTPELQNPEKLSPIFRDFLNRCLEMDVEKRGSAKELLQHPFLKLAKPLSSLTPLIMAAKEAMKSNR
IKK-BETA, sequence (O14920 whole entry): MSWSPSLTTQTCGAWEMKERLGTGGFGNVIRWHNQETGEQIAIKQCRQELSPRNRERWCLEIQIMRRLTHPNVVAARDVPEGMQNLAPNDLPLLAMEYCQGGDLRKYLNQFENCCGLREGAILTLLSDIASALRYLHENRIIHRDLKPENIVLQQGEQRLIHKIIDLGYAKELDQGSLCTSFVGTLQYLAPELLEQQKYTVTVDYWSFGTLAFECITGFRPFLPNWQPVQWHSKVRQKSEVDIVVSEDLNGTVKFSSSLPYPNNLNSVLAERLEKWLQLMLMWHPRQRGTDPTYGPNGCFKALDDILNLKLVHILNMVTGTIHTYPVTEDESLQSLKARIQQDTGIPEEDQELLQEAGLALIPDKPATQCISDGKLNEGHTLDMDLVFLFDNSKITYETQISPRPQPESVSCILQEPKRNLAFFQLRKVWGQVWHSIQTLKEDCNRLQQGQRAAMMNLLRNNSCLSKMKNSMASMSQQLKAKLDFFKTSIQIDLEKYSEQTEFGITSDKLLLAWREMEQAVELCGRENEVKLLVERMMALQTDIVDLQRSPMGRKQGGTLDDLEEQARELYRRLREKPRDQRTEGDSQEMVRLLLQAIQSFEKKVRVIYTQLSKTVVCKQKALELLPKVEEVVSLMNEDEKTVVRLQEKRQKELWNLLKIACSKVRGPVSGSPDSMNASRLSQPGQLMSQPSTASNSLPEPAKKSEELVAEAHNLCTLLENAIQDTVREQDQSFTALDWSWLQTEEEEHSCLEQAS
Muscarinic M2, sequence (P08172 whole entry): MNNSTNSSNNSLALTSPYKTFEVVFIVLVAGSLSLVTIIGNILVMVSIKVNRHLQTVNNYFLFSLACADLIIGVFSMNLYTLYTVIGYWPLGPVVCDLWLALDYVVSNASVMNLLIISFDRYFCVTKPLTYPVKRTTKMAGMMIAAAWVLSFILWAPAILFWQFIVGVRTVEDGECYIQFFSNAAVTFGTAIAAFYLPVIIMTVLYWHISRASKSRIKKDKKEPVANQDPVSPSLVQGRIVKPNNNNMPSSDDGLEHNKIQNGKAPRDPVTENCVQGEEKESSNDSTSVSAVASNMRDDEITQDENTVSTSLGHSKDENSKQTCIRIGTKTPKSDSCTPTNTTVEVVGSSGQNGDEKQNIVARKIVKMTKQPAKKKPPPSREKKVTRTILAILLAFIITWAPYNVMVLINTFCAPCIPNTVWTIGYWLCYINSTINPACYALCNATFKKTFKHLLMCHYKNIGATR

Work on `O=C(Nc1nccs1)C(c1cc(F)ccc1O)N1Cc2ccccc2C1=O` (stereo not shown) [EAI045, 2-(5-fluoro-2-hydroxyphenyl)-2-(1-oxo-2,3-dihydro-1H-isoindol-2-yl)-N-(1,3-thiazol-2-yl)acetamide] yielded an inhibition at 1 µM [1] of 1%, an inhibition at 1 µM [2] of 0% and an inhibition at 1 µM [3] of 0%. For the same molecule, the inhibition at 1 µM [4] was 0%, the inhibition at 1 µM [5] was 0% and the inhibition at 1 µM [6] was 8%. The inhibition at 1 µM [7] was 0%, the inhibition at 1 µM [8] was 4% and the inhibition at 1 µM [9] was 0%. For the same molecule, the inhibition at 1 µM [10] was 4%, the inhibition at 1 µM [11] was 0% and the inhibition at 1 µM [12] was 4%. The inhibition at 1 µM [13] was 0%, the inhibition at 1 µM [14] was 7% and the inhibition at 1 µM [15] was 0%. The inhibition at 1 µM [16] was 0%, the inhibition at 1 µM [17] was 0% and the inhibition at 1 µM [18] was 2%. For the same molecule, the inhibition at 1 µM [19] was 4%, the inhibition at 1 µM [20] was 0% and the inhibition at 1 µM [21] was 0%. The inhibition at 1 µM [22] was 0%, the inhibition at 1 µM [23] was 0% and the inhibition at 1 µM [24] was 0%. It also gave an inhibition at 1 µM [25] of 0%, an inhibition at 1 µM [26] of 0% and an inhibition at 1 µM [27] of 0%. It also gave an inhibition at 1 µM [28] of 0%, an inhibition at 1 µM [29] of 0% and an inhibition at 1 µM [30] of 0%. The inhibition at 1 µM [31] was 0%, the inhibition at 1 µM [32] was 1% and the IC50 [33] was > 30 µM. The IC50 [34] was > 30 µM, the IC50 [35] was > 30 µM and the IC50 [36] was > 30 µM. For the same molecule, the IC50 [37] was > 30 µM, the proliferation [38] was “not inhibited” and the tumor response [39] was “did not respond”. The “phosphorylation of EGFR and downstream signaling proteins in tumors” value [40] was “effectively inhibited”.
